Results published in publication PMC6557269 (Journal of controlled release : official journal of the …, 2019).
Ends that are not written are not given here. * marks the point of attachment. DTPA = O=C(O)CN(CCN(CC(=O)O)CC(=O)O)CCN(CC(=O)O)CC(=O)*; PEG = 40 kDa poly(ethylene glycol)

Columns and labels:
[1] = target: T1, TIP1 protein (Homo sapiens, UniProt O14907); assay: Surface plasmon resonance; assay type: binding; conditions: SPR BIAcore 2000, TIP1 on CM5 chip, Supplementary figure 1
T1 sequence (O14907 1-124): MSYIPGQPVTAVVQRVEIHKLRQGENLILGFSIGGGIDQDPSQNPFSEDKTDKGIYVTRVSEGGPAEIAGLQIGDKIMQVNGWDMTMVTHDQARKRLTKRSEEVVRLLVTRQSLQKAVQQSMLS

[2] = test system: HT3 tumors; assay: NanoSPECT/CT imaging, heterotopic cervical tumors; assay type: in vivo, nude mice
[3] = test system: OE33 tumors; assay: NanoSPECT/CT imaging, heterotopic esophageal tumors; assay type: in vivo, nude mice
[4] = test system: A549 tumors; assay: NanoSPECT/CT imaging, heterotopic lung tumors; assay type: in vivo; conditions: nude mice, 48 h post injection, tumor irradiated 3 x 3 Gy
[5] = test system: BxPC3 tumors; assay: NanoSPECT/CT imaging, heterotopic pancreatic tumors; assay type: in vivo; conditions: nude mice, 48 h post injection, tumor irradiated 3 x 3 Gy
[6] = test system: D54 tumors; assay: NanoSPECT/CT imaging, heterotopic glioblastoma tumors; assay type: in vivo; conditions: nude mice, 48 h post injection, tumor irradiated 3 x 3 Gy
[7] = test system: HT3 tumors; assay type: in vivo, nude mice
[8] = test system: OE33 tumors; assay type: in vivo, nude mice
[9] = test system: OE33 tumors; assay: Autoradiography of tumor and muscle sections; assay type: in vivo, nude mice; conditions: phosphor imager plate 16 h, after SPECT imaging
Procedure, shortened: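 After SPECT, tumors were sectioned at 200 micron, with leg muscle sections as control tissue. Sections were exposed to a phosphor imager plate for 16 h at −20 °C, and the plate was scanned to map microdistribution of the ¹¹¹In-labelled PEG-peptide.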

[10] = nude mice, i.v. ~500 μCi, 48 h and 72 h post injection, n=3 per group
[11] = right hind limb tumor 3 x 3 Gy vs left sham tumor
[12] = 96 h post injection, gamma counter, n=3 per group

| binding to immobilized TIP1 (sensogram comparison) [1] | Substance | tumor binding by SPECT, HT3 tumors [2, 10] | effect of irradiating the tumor on tumor binding, HT3 [2, 11] | tumor binding by SPECT, OE33 tumors [3, 10] | effect of irradiating the tumor on tumor binding, OE33 [3, 11] | tumor binding by SPECT/CT, irradiated A549 tumors, compared to PEG-control [4] | tumor binding by SPECT/CT, irradiated BxPC3 tumors, compared to PEG-control [5] | tumor binding by SPECT/CT, irradiated D54 tumors, compared to PEG-control [6] | tumor uptake in biodistribution vs control peptide, HT3 [7, 12] | presence in blood and liver, HT3 tumor-bearing mice ([7]; mouse, in vivo) | tumor uptake in biodistribution vs control peptide, OE33 [8, 12] | presence in blood and liver, OE33 tumor-bearing mice ([8]; mouse, in vivo) | microscopic distribution in OE33 tumor sections [9] | uptake in leg muscle sections (control tissue) [9] |
| --- | --- | --- | --- | --- | --- | --- | --- | --- | --- | --- | --- | --- | --- | --- |
| did not show binding | HGVIGRV [scrambled peptide, reference compound] | – | – | – | – | – | – | – | – | – | – | – | – | – |
| – | ^111In-labeled PEG-DTPA-HVGGSSV: DTPA-PEG-HVGGSSV labeled with ^111Indium ({DTPA-PEG}-HVGGSSV; also: 111In chelated by DTPA) | bound | did not affect tumor binding | bound | did not affect tumor binding | enhanced binding | enhanced binding | enhanced binding | significantly higher (p<0.001) | observed in the blood and liver | significantly higher (p<0.001) | observed in the blood and liver | even distribution | no peptide uptake |
| did not alter the binding affinity | mPEG40K-carbonyl-Lys(CHX-A”-DTPA)-AEEAc-Lys(CHX-A”-DTPA)-AEEAc-Trp-Lys(CHX-A”-DTPA)-AEEAc-Gly-Ile-Arg-Leu-Arg-Gly-OH [PEG-HVGGSSV, mPEG40K-carbonyl-Lys(CHX-A”-DTPA)-AEEAc-Lys(CHX-A”-DTPA)-AEEAc-Trp-Lys(CHX-A”-DTPA)-AEEAc-Gly-Ile-Arg-Leu-Arg-Gly-OH trifluoroacetate Salt] | – | – | – | – | – | – | – | – | – | – | – | – | – |
